Assay results as given in ChEMBL document CHEMBL2021854, “2-Aminopyrimidine based 4-aminoquinoline anti-plasmodial agents. Synthesis, biological activity, structure-activity relationship and mode of action studies” (Eur J Med Chem, 2012).

Columns and labels:
Coxsackievirus B4 [1] = assay: Antiviral activity against Coxsackie virus B4 infected in african green monkey Vero cells assessed as inhibition of virus-induced cytopathogenicity after 4 days; assay type: functional, organism-based; details: Enterovirus B, 96 h
Procedure, shortened: (§1)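 Confluent HEL, Vero or HeLa monolayers were inoculated with 100 CCID50 of virus in the presence of varying concentrations of compound. Cytopathicity was scored when it reached completion in untreated, virus-infected control cultures.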

Influenza B virus [2] = assay: Antiviral activity against Influenza B virus infected in MDCK cells assessed as reduction visual scoring of virus-induced cytopathogenicity after 4 days; assay type: functional, organism-based; details: 96 h
Procedure, shortened: (§2)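 MDCK monolayers infected with 100 CCID50 of influenza A (H1N1 or H3N2) or influenza B, with varying compound concentrations. Cytopathicity read when untreated infected controls reached complete CPE.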

[3] = Cytotoxicity against MDCK cells assessed as minimum compound concentration required to causes microscopically detectable alteration of normal cell morphology; assay type: cell-based, Canis lupus familiaris; details: dog
Procedure, shortened: (§3)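 Confluent, non-proliferating cell cultures were exposed to the compounds. The endpoint was the minimum concentration producing a microscopically detectable alteration of normal cell morphology.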

[4] = Cytotoxicity against human HeLa cells assessed as minimum compound concentration required to causes microscopically detectable alteration of normal cell morphology; assay type: cell-based; procedure, shortened: as §3
[5] = Cytotoxicity against human HEL cells assessed as minimum compound concentration required to causes microscopically detectable alteration of normal cell morphology; assay type: cell-based; procedure, shortened: as §3
Influenza A virus [6] = assay: Antiviral activity against Influenza A virus H3N2 infected in MDCK cells assessed as reduction visual scoring of virus-induced cytopathogenicity after 4 days; assay type: functional, organism-based; details: 96 h; procedure, shortened: as §2
[7] = tested on: Mammalian orthoreovirus 1; assay: Antiviral activity against Reovirus-1 infected in african green monkey Vero cells assessed as inhibition of virus-induced cytopathogenicity after 4 days; assay type: functional, organism-based; details: Mammalian orthoreovirus 1, Vero, 96 h; procedure, shortened: as §1
Human betaherpesvirus 5 [8] = assay: Antiviral activity against Human cytomegalovirus Davis infected in HEL cells assessed as inhibition of virus plaque formation after 4 days; assay type: functional, organism-based; details: Human betaherpesvirus 5, Davis, 96 h
[9] = tested on: Feline infectious peritonitis virus; assay: Antiviral activity against FIPV infected in cat CRFK cells assessed as inhibition of virus-induced cytopathic effect after 4 days by colorimetric formazan-based MTS assay; assay type: functional, cell-based; details: Alphacoronavirus 1, CRFK, 96 h
Plasmodium falciparum [10] = assay: Antiplasmodial activity chloroquine-resistant Plasmodium falciparum K1 infected in human A+ erythrocytes assessed as inhibition of [3H]-hypoxanthine incorporation after 24 hrs by scintillation counting; assay type: functional, organism-based
[11] = tested on: Human immunodeficiency virus 1; assay: Antiviral activity against HIV1 infected in human CEM cells assessed as inhibition of virus-induced cytopathic effect after 4 days; assay type: functional, organism-based; details: Human immunodeficiency virus 1, CCRF-CEM, 96 h
Procedure, shortened: (§4)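 CEM T-lymphocytes (~3 × 10^5 cells/ml) were infected with HIV-1 IIIB or HIV-2 ROD at ~100 CCID50, then immediately plated with a range of compound concentrations. Giant cell formation was scored microscopically after 4 days at 37 °C. Cytostatic activity was tested in parallel in uninfected CEM cells.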

Punta Toro virus = assay: Antiviral activity against Punta Toro virus infected in african green monkey Vero cells assessed as inhibition of virus-induced cytopathogenicity after 4 days; assay type: functional, organism-based; details: 96 h; procedure, shortened: as §1
[12] = Cytotoxicity against cat CRFK cells assessed as cell viability by colorimetric formazan-based MTS assay; design: species or system Felis catus; details: crfk
Human alphaherpesvirus 2 = assay: Antiviral activity against HSV2 G infected in HEL cells assessed as inhibition of virus-induced cytopathogenicity after 4 days; assay type: functional, organism-based; details: Human alphaherpesvirus 2, strain G, 96 h; procedure, shortened: as §1
Human betaherpesvirus 5 [13] = assay: Antiviral activity against Cytomegalovirus AD-169 infected in HEL cells assessed as inhibition of virus plaque formation after 4 days; assay type: functional, organism-based; details: Human betaherpesvirus 5, AD169, HEL, 96 h
Felid alphaherpesvirus 1 = assay: Antiviral activity against Feline herpesvirus infected in cat CRFK cells assessed as inhibition of virus-induced cytopathic effect after 4 days by colorimetric formazan-based MTS assay; assay type: functional, organism-based; details: Felid alphaherpesvirus 1, CRFK, 96 h
Influenza B virus [14] = assay: Antiviral activity against Influenza B virus infected in MDCK cells assessed as inhibition of virus-induced cytopathogenicity after 4 days by colorimetric formazan-based MTS assay; assay type: functional, organism-based; details: 96 h
Human alphaherpesvirus 1 [15] = assay: Antiviral activity against thymidine kinase-deficient acyclovir-resistant HSV1 KOS infected in HEL cells assessed as inhibition of virus-induced cytopathogenicity after 4 days; assay type: functional, organism-based; details: Human alphaherpesvirus 1, KOS, 96 h
Procedure, shortened: (§5)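 Confluent HEL or HeLa monolayers infected with 100 CCID50 of virus in the presence of varying compound concentrations.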

Influenza A virus [16] = assay: Antiviral activity against Influenza A virus H1N1 infected in MDCK cells assessed as inhibition of virus-induced cytopathogenicity after 4 days by colorimetric formazan-based MTS assay; assay type: functional, organism-based; details: 96 h
Plasmodium falciparum [17] = assay: Antiplasmodial activity chloroquine-sensitive Plasmodium falciparum 3D7 infected in human A+ erythrocytes assessed as inhibition of [3H]-hypoxanthine incorporation after 24 hrs by scintillation counting; assay type: functional, organism-based
[18] = Selectivity index, ratio of CC50 for MDCK cells to IC50 for chloroquine-resistant Plasmodium falciparum K1; assay type: functional
Procedure, shortened: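 Selectivity index computed as MTS-based CC50 on MDCK cells divided by IC50 against P. falciparum K1.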

Influenza A virus [19] = assay: Antiviral activity against Influenza A virus H1N1 infected in MDCK cells assessed as reduction visual scoring of virus-induced cytopathogenicity after 4 days; assay type: functional, organism-based; details: 96 h; procedure, shortened: as §2
Influenza A virus [20] = assay: Antiviral activity against Influenza A virus H3N2 infected in MDCK cells assessed as inhibition of virus-induced cytopathogenicity after 4 days by colorimetric formazan-based MTS assay; assay type: functional, organism-based; details: 96 h
Human respirovirus 3 = assay: Antiviral activity against Parainfluenza-3 virus infected in african green monkey Vero cells assessed as inhibition of virus-induced cytopathogenicity after 4 days; assay type: functional, organism-based; details: Human respirovirus 3, Vero, 96 h; procedure, shortened: as §1
MDCK = assay: Cytotoxicity against MDCK cells assessed as cell viability by colorimetric formazan-based MTS assay; design: species or system Canis lupus familiaris; details: dog, mdck
Procedure, shortened: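 Cytotoxicity on MDCK cells; 50% cytotoxic concentration from cell viability measured by colorimetric formazan-based MTS assay.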

Human alphaherpesvirus 3 [21] = assay: Antiviral activity against thymidine kinase-deficient […] infected in HEL cells assessed as reduction of virus plaque formation after 4 days; assay type: functional, organism-based; details: Human alphaherpesvirus 3, 07-1, HEL, 96 h
Sindbis virus = assay: Antiviral activity against Sindbis virus infected in african green monkey Vero cells assessed as inhibition of virus-induced cytopathogenicity after 4 days; assay type: functional, organism-based; details: 96 h; procedure, shortened: as §1
[22] = tested on: Human immunodeficiency virus 2; assay: Antiviral activity against HIV2 infected in human CEM cells assessed as inhibition of virus-induced cytopathic effect after 4 days; assay type: functional, organism-based; details: Human immunodeficiency virus 2, CCRF-CEM, 96 h; procedure, shortened: as §4
[23] = Cytotoxicity against african green monkey Vero cells assessed as minimum compound concentration required to causes microscopically detectable alteration of normal cell morphology; assay type: cell-based; details: chlorocebus sabaeus; procedure, shortened: as §3
Coxsackievirus B4 [24] = assay: Antiviral activity against Coxsackie virus B4 infected in human HeLa cells assessed as inhibition of virus-induced cytopathogenicity after 4 days; assay type: functional, organism-based; details: Enterovirus B, 96 h; procedure, shortened: as §1
[25] = tested on: Respiratory syncytial virus; assay: Antiviral activity against Respiratory syncytial virus infected in human HeLa cells assessed as inhibition of virus-induced cytopathogenicity after 4 days; assay type: functional, organism-based; details: 96 h; procedure, shortened: as §1
Human alphaherpesvirus 1 [26] = assay: Antiviral activity against HSV1 KOS infected in HEL cells assessed as inhibition of virus-induced cytopathogenicity after 4 days; assay type: functional, organism-based; details: Human alphaherpesvirus 1, KOS, 96 h; procedure, shortened: as §5
HeLa = assay: Cytotoxicity against human HeLa cells assessed as cell viability by colorimetric formazan-based MTS assay
Plasmodium falciparum [27] = assay: Resistant factor, ratio of IC50 for chloroquine-resistant Plasmodium falciparum K1 to IC50 for chloroquine-sensitive Plasmodium falciparum 3D7; assay type: functional
Procedure, shortened: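 Resistance factor computed as IC50 against K1 divided by IC50 against 3D7, both from the [3H]hypoxanthine incorporation assay.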

[28] = tested on: Vesicular stomatitis virus; assay: Antiviral activity against Vesicular stomatitis virus infected in HeLa cells assessed as inhibition of virus-induced cytopathogenicity after 4 days; assay type: functional, organism-based; details: 96 h; procedure, shortened: as §5
[29] = tested on: Vesicular stomatitis virus; assay: Antiviral activity against Vesicular stomatitis virus infected in HEL cells assessed as inhibition of virus-induced cytopathogenicity after 4 days; assay type: functional, organism-based; details: 96 h; procedure, shortened: as §5
Human alphaherpesvirus 3 [30] = assay: Antiviral activity against […] expressing thymidine kinase infected in HEL cells assessed as reduction of virus plaque formation after 4 days; assay type: functional, cell-based; details: Human alphaherpesvirus 3, strain Oka vaccine, 96 h
[31] = Inhibition of beta-hematin formation assessed as Ferriprotoporphyrin IX biomineralisation at 1 mg/ml after 24 hrs; assay type: functional
Procedure, shortened: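 Hemin chloride (0.5 mg/ml in DMSO) mixed with 0.5 M sodium acetate buffer pH 4.4 and drug or solvent control, incubated 37 °C for 24 h. Pellet washed with DMSO to remove unreacted hemin, dissolved in 0.1 N NaOH, absorbance read at 405 nm; percent inhibition relative to control. Highest concentration tested 1 mg/ml.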

Row | SMILES | EC50 (Coxsackievirus B4 [1]) | EC50 (Influenza B virus [2]) | MCC [3] | MCC [4] | MCC [5] | EC50 (Influenza A virus [6]) | EC50 [7] | EC50 (Human betaherpesvirus 5 [8]) | EC50 [9] | IC50 (Plasmodium falciparum [10]) | EC50 [11] | EC50 (Punta Toro virus) | CC50 [12] | EC50 (Human alphaherpesvirus 2) | EC50 (Human betaherpesvirus 5 [13]) | EC50 (Felid alphaherpesvirus 1) | EC50 (Influenza B virus [14]) | EC50 (Human alphaherpesvirus 1 [15]) | EC50 (Influenza A virus [16]) | IC50 (Plasmodium falciparum [17]) | also measured
1 | CCOC(=O)c1c(C)nc(NCCCNc2ccnc3cc(Cl)ccc23)nc1-c1ccccc1 | > 20 µM | > 0.16 µM | 800 nM | > 100 µM | > 20 µM | > 0.16 µM | > 20 µM | 4 µM | > 4 µM | 0.0522 µM | > 2 µM | > 20 µM | 15.9 µM | > 100 µM | 4 µM | > 4 µM | > 0.16 µM | > 100 µM | > 0.16 µM | 0.247 µM | Ratio CC50/IC50 [18]: 15.33; EC50 (Influenza A virus [19]): > 0.16 µM; EC50 (Influenza A virus [20]): > 0.16 µM; EC50 (Human respirovirus 3): > 20 µM; CC50 (MDCK): 0.8 µM; EC50 (Human alphaherpesvirus 3 [21]): > 20 µM; EC50 (Sindbis virus): > 20 µM; EC50 [22]: > 2 µM; MCC [23]: 100 µM; EC50 (Coxsackievirus B4 [24]): > 100 µM; EC50 [25]: > 100 µM; EC50 (Human alphaherpesvirus 1 [26]): > 100 µM; CC50 (HeLa): 7.07 µM; Ratio IC50 (Plasmodium falciparum [27]): 0.21; EC50 [28]: > 100 µM; EC50 [29]: > 100 µM; EC50 (Human alphaherpesvirus 3 [30]): > 4 µM; inhibition [31]: 100%
2 | Cc1nc(NCCCNc2ccnc3cc(Cl)ccc23)nc(-c2cccc([N+](=O)[O-])c2)c1C(=O)OC(C)C | > 20 µM | > 0.16 µM | 800 nM | 20 µM | 20 µM | > 0.16 µM | > 20 µM | > 4 µM | > 4 µM | 0.231 µM | > 2 µM | > 20 µM | 7.7 µM | > 4 µM | > 4 µM | > 4 µM | > 0.16 µM | > 4 µM | > 0.16 µM | 0.599 µM | Ratio CC50/IC50 [18]: 2.1; EC50 (Influenza A virus [19]): > 0.16 µM; EC50 (Influenza A virus [20]): > 0.16 µM; EC50 (Human respirovirus 3): > 20 µM; CC50 (MDCK): 0.5 µM; EC50 (Human alphaherpesvirus 3 [21]): > 4 µM; EC50 (Sindbis virus): > 20 µM; EC50 [22]: > 10 µM; MCC [23]: 100 µM; EC50 (Coxsackievirus B4 [24]): > 4 µM; EC50 [25]: > 4 µM; EC50 (Human alphaherpesvirus 1 [26]): > 4 µM; CC50 (HeLa): 1.04 µM; Ratio IC50 (Plasmodium falciparum [27]): 0.385; EC50 [28]: > 4 µM; EC50 [29]: > 4 µM; EC50 (Human alphaherpesvirus 3 [30]): 4 µM; inhibition [31]: 79%
